Screens from PubChem.
Yeast superoxide: yeast age-related superoxide inhibition as caloric restriction mimetic. AID 2690. superoxide response (% of plate mean), % at 10 µM. 330,000 tested, 0.18% active. S. cerevisiae aged cells, superoxide DHE fluorescence; active compounds read low;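 active = superoxide response under a set limit, about three screen SD below normal, cut at about 65% in these data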;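 also: yeast aged for seven days with compound at 30 °C before DHE staining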
TRPC4 potent: TRPC4 (mouse) allosteric potentiation; HEK293 TRPC4beta/mu-opioid, DAMGO EC20, Fluo-4 Ca2+ flux; active compounds read high; B-score at 10 µM; 310,000 tested, 0.42% active; AID 2227;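 active = B-score of calcium response area above 5 SD of library B-scores, with initial fluorescence ratio within 5 SD of library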
TRPC4 block: blocks the mouse TRPC4 cation channel | HEK293 TRPC4beta/mu-opioid, DAMGO-evoked Fluo4 calcium flux; active compounds read low | B-score at 10 µM | 300,000 tested, 0.39% active;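 active = B-score over 3 SD under the library average, no early fluorescence shift, positive overall ratio signal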
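test system = HEK293 cells with stable TRPC4beta plus mu-opioid receptor expression | detection = Fluo4 Ca2+ flux fluorescence | read-out = integrated fluorescence ratio relative to baseline, converted to per-well B score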
TRPC4 act: opens the mouse TRPC4 cation channel; Q9QUQ5; 310,000 tested, 0.49% active; AID 2237; HEK293 TRPC4beta/mu-opioid, Fluo4 calcium fluorescence; active compounds read high; B-score at 10 µM;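 active = B-score above 5 SD of library B-scores, and initial fluorescence ratio not above library mean plus 5 SD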;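 also: positive B-score marks a calcium rise read as TRPC4 activation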
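Assay system – TRPC4beta and mu-opioid receptor HEK293 stable cells · Measured by – Fluo4 fluorescence, kinetic · Schedule – dye loading 45 min room temperature, 110 s kinetic read · Read-out – B-scored integrated calcium fluorescence ratio · Controls – buffer and maximal DAMGO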
TRPC6 inh: mouse TRPC6 channel inhibition; HEK293-TRPC6, membrane potential dye, ACh-evoked depolarization; active compounds read low; Q61143; B-score at 10 µM; 310,000 tested, 1.1% active;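 active = B-score under library mean minus 3 SD, initial fluorescence not abnormally high, positive integrated signal ratio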;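 also: B-score derived from integrated fluorescence ratio over the kinetic read; more negative B-score means stronger inhibition of depolarization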
Target sequence (Q61143 whole entry, looked up): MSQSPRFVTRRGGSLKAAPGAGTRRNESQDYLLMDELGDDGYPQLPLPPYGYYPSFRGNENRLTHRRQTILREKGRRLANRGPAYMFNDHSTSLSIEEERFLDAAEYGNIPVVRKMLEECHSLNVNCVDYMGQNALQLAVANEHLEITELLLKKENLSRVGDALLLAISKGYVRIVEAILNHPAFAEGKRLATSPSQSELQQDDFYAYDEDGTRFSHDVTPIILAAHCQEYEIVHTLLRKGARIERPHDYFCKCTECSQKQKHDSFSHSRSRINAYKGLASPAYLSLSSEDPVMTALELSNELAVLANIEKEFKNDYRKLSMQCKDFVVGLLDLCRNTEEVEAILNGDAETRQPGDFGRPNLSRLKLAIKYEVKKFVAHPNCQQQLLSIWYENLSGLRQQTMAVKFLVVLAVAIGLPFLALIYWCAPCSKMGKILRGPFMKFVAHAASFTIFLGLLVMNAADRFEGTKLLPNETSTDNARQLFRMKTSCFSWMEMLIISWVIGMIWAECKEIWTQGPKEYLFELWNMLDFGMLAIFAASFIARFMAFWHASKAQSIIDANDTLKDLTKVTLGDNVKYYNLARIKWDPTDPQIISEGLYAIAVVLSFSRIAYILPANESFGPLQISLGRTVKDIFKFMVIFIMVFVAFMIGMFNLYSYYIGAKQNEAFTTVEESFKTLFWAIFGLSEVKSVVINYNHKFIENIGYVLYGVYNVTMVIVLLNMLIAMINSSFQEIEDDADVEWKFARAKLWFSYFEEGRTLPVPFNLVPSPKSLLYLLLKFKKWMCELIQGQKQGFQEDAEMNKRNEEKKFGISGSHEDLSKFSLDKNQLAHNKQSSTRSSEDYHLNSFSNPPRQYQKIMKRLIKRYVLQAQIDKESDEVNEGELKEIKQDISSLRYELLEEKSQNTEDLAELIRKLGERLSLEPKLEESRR
TRPC6 act: activates the mouse TRPC6 cation channel; HEK293-TRPC6 membrane potential dye fluorescence; active compounds read high; B-score at 10 µM; 310,000 tested, 0.13% active; AID 2550;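 active = B-score of the integrated fluorescence ratio above library mean plus 3 SD, and starting fluorescence ratio within library mean plus 5 SD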;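 also: higher score means more depolarization so channel activation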
TRPC4 sel inh 2: mouse TRPC4 off-target activity of TRPC6 inhibitors, second screen; AID 2776; 920 tested, 42% active; inhibition, % at 10 µM; shares compounds with TRPC6 inh; HEK293 TRPC4/MOR, membrane potential dye fluorescence; channel activated by saturating DAMGO dose;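 active = compounds whose fluorescence signal differed from control wells by over 3 SD, either direction, in both duplicate plates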
TRPC4 spec: mouse TRPC4 off-target activity of TRPC6 inhibitors | shares compounds with TRPC6 inh | HEK293 TRPC4/mu-opioid, membrane potential fluorescence | activity change, negative = inhibition, % at 10 µM | 920 tested, 61% active;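 active = rise or fall in signal beyond 3 SD of buffer-only wells in both replicate plates, either sign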;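 also: integrated kinetic ratio of fluorescence range over baseline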
HEK293 MPD ctr 2-1: parental HEK293 nonspecific activity of TRPC6 inhibitors, second screen; shares compounds with TRPC6 inh; parental HEK293 membrane potential dye fluorescence; maximal acetylcholine challenge after compound addition; signal change vs control, % at 10 µM; 920 tested, 31% active;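 active = membrane potential signal moving either way by over 3 SD of the maximum-effect control, in both duplicate plates, meaning non-specific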
HEK293 MPD ctr-1: checks TRPC6 inhibitor effects in parental HEK293 cells | membrane potential signal change, % at 10 µM | parental HEK293 membrane potential dye fluorescence | shares compounds with TRPC6 inh | 920 tested, 60% active | AID 2780;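 active = membrane potential signal shifting up or down by more than 3 SD of buffer-only wells, on both duplicate plates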
HEK293 MPD ctr-2: parental HEK293 nonspecific activity of TRPC6 modulators; shares compounds with TRPC6 inh; membrane potential dye fluorescence; membrane potential signal change, % at 10 µM; 2,400 tested, 51% active; AID 488924;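 active = membrane potential signal moves up or down beyond 5 SD from buffer-only wells, on both duplicate plates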
HEK293 MPD ctr 2-2: parental HEK293 nonspecific activity of TRPC6 modulators, second screen; 2,400 tested, 14% active; membrane potential dye fluorescence; after compound, maximal acetylcholine stimulation; inhibition, % at 10 µM; shares compounds with TRPC6 inh;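 active = membrane potential signal drops by more than 5 SD from the mean control signal, in both duplicate plates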
TRPC4/MOR mod: selectivity of TRPC6 modulators against mouse TRPC4. shares compounds with TRPC6 inh. percent change from control (negative = decrease, positive = increase), % at 10 µM. 2,400 tested, 69% active. HEK293 TRPC4/mu-opioid, membrane potential fluorescence;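 active = membrane potential signal moved up or down beyond 5 SD of buffer control wells, in both duplicate plates, actives on both sides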
TRPC4 ctr inh 2: second check of whether TRPC6 modulators also affect mouse TRPC4; shares compounds with TRPC6 inh; HEK293 TRPC4/mu-opioid, membrane potential dye fluorescence; stimulated with maximal-effect DAMGO; inhibition, % at 10 µM; 2,400 tested, 55% active;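 active = drop in membrane potential signal beyond 5 SD of the control wells in both duplicate plates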;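 also: TRPC4 counter screen for TRPC6 hits run under conditions tuned for TRPC6 not TRPC4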
TRPC6 inh conf: confirmation of mouse TRPC6 inhibitors; shares compounds with TRPC6 inh; HEK293-TRPC6, membrane potential dye, ACh-evoked depolarization; inhibition, % at 10 µM; 3,300 tested, 43% active; AID 488960;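 active = fluorescence ratio falls more than 5 SD below the full-stimulation control mean, in both duplicate runs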;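 also: integrated fluorescence ratio of peak minus minimum over baseline after agonist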
TRPC6 act confirm: mouse TRPC6 activator confirmation; activation, % at 10 µM; HEK293-TRPC6 membrane potential dye fluorescence, FDSS; shares compounds with TRPC6 inh; AID 488961; 2,800 tested, 11% active;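 active = ratio signal rise beyond 5 SD above unstimulated control wells' mean, seen in both duplicate runs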
Superoxide pick: confirmation of caloric restriction mimetics inhibiting yeast age-related superoxide; superoxide response (% of plate), % at 10 µM; 850 tested, 1% active; S. cerevisiae aging, superoxide DHE fluorescence; active compounds read low; shares compounds with Yeast superoxide; AID 434994;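 active = superoxide signal below 65% of the plate average of sample wells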;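 also: cells aged with compound for 7 days at 30 degrees C before staining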
DHE counter: counter-screen for compounds affecting DHE oxidation and fluorescence in yeast; S. cerevisiae BY4741, flow cytometry; active compounds read low; 850 tested, under 10 active; fluorescence response, % at 10 µM; AID 435000; shares compounds with Yeast superoxide;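 active = fluorescence response below 15%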;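 also: lower means stronger quenching of DHE signal or ROS scavenging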
A number is an active result; - = inactive; . = no result given; + = active, no number. This is a sample that favours compounds with a hit; in the whole collection about 2.3% have one here.

SMILES	Yeast superoxide	TRPC4 potent	TRPC4 block	TRPC4 act	TRPC6 inh	TRPC6 act	TRPC6 inh conf	Superoxide pick	DHE counter	others
O=C(O)CC(Cc1ccc(Cl)cc1)C(=O)NCC12CC3CC(CC(C3)C1)C2 (stereo not given)	-	-	-	-	-	-	.	.	.
Cc1ccc(-c2nnc(Nc3ccc4c(c3)OCO4)c3ccccc23)cc1S(N)(=O)=O	-	-	-	-	-	-	.	-	-
CCNC(=O)/C(C#N)=C/c1c(N2CCN(c3ccccc3)CC2)nc2c(C)cccn2c1=O	-	-	-	-	-	-	.	.	.
CC(Cc1ccccc1)N/C=C1/CC(=O)NC1=O (stereo not given)	-	-	-	-	-	-	.	.	.
Cc1c(Cc2ccccc2)c(NCCN(C)C)n2c(nc3ccccc32)c1C#N	59	-	-	-	-6	-	-	-	-	HEK293 MPD ctr-2=-;HEK293 MPD ctr 2-2=-;TRPC4/MOR mod=-;TRPC4 ctr inh 2=54%;TRPC6 act confirm=-
O=S(=O)(NCCc1csc(-c2cccnc2)n1)c1cc(F)ccc1F	-	-	-	-	-	-	.	.	.
CCC1(c2ccc(F)cc2)NC(=O)N(CC(=O)Nc2cccnc2Cl)C1=O (stereo not given)	64	-	-	-	-	-	.	-	-
CCOc1ccc2[nH]c(=O)c(CN(Cc3cccs3)Cc3nnnn3C(C)(C)CC)cc2c1	-	-	-	-	-	-	.	.	.
CCCC(=O)N1N=C(c2ccccc2)CC1c1cn(C)c2ccccc12 (stereo not given)	-	-	-	-	-	-	.	.	.
Cc1nn(-c2ccccc2)c(N2CCCC2)c1/C=N/Nc1ccc(S(N)(=O)=O)cc1[N+](=O)[O-]	60	-	-	-	-5.5	-	-	-	-	HEK293 MPD ctr-2=-;HEK293 MPD ctr 2-2=-;TRPC4/MOR mod=-10%;TRPC4 ctr inh 2=54%;TRPC6 act confirm=-
CCN1C(=O)[C@@H]2[C@@H](c3ccc(-c4ccc(OC)cc4)cc3)N3CCC[C@@]3(C(=O)OC)[C@@H]2C1=O	-	-	-	-	-	-	.	.	.
Cc1cc2c3c(ccc(C)c3n1)N=CN2c1ccccc1	-	-	-	-	-8.07	-	52.5%	.	.	HEK293 MPD ctr-2=-240.0%;HEK293 MPD ctr 2-2=77.0%;TRPC4/MOR mod=-46.5%;TRPC4 ctr inh 2=65.5%;TRPC6 act confirm=-
CC1CCCCN1S(=O)(=O)c1ccc(C(=O)Nc2nnc(C3CC3)o2)cc1 (stereo not given)	-	-	-	-	-	-	.	-	-
CC[C@@]1(C(=O)OC)N[C@H](CN(C)C(=O)Nc2ccccc2)[C@@H]2C(=O)N(C)C(=O)[C@@H]21	-	.	.	.	.	.	.	.	.
CCOC(=O)C1CCN(c2c(C(=O)c3ccccc3)cnc3ccc(Cl)cc23)CC1	-	-	-	-	-	-	.	.	.
COc1cc2ccccc2cc1C(=O)Nc1ccc(N2CCN(C)CC2)cc1	-	-	-	-	-5.5	-	60%	.	.	HEK293 MPD ctr-2=-;HEK293 MPD ctr 2-2=-;TRPC4/MOR mod=-12%;TRPC4 ctr inh 2=64%;TRPC6 act confirm=-
C/C(=N/OCC(=O)Nc1ccc(C)cc1C)c1cccs1	-	-	-	-	-	-	.	.	.
Fc1cccc2sc(Nc3nc4ccccc4s3)nc12	65	-	-	-	-	-	.	-	-
CC(=O)Nc1ccc(NC(=O)CSc2ccc(-c3cccnc3)nn2)cc1	-	-	-	-	-	-	.	.	.
Cc1ccc(-c2nnc(Nc3ccc(C(N)=O)cc3)c3ccccc23)cc1S(=O)(=O)NCC1CCCO1 (stereo not given)	-	-	-	-	-	-	.	-	-
O=C(CNCC(=O)Nc1ccc(F)c(F)c1F)Nc1ccc(F)c(F)c1F	65	-	-	-	-	-	.	-	-
COc1ccc(OC)c(C(c2nnnn2Cc2ccccc2)N2CCN(C3CCCCC3)CC2)c1 (stereo not given)	-	-	-	-	-5.7	-	40%	.	.	HEK293 MPD ctr-2=132%;HEK293 MPD ctr 2-2=-;TRPC4/MOR mod=-;TRPC4 ctr inh 2=65%
O=C(c1cccc(F)c1)N1CCN(c2cccc(C(F)(F)F)c2)CC1	-	-	-	-	-6	-	77%	-	-	HEK293 MPD ctr-2=-;HEK293 MPD ctr 2-2=-;TRPC4/MOR mod=16%;TRPC4 ctr inh 2=-
Fc1ccc(Cn2nnc3ccccc32)cc1	64	-	-	-	-7.9	-	-	-	-	TRPC4 sel inh 2=-;TRPC4 spec=-;HEK293 MPD ctr 2-1=-;HEK293 MPD ctr-1=-0.6%;TRPC6 act confirm=-
CC(=O)N(Cc1ccc(F)cc1)C1=C(NCCc2ccccc2)C(=O)c2ccccc2C1=O	-	-	-	-	-11.4	-	-	.	.	TRPC4 sel inh 2=-;TRPC4 spec=-10.6%;HEK293 MPD ctr 2-1=-;HEK293 MPD ctr-1=-182.5%;TRPC6 act confirm=-
SMILES	Yeast superoxide	TRPC4 potent	TRPC4 block	TRPC4 act	TRPC6 inh	TRPC6 act	TRPC6 inh conf	Superoxide pick	DHE counter	others
COCC(=O)Nc1ccc(S(=O)(=O)N2CCCC2)cc1	-	-	-	-	-	-	.	-	-
CCc1ccc(OCC2NCCc3cc(OC)c(OC)cc32)cc1 (stereo not given)	-	-	-	-	-5.8	-	-	.	.	HEK293 MPD ctr-2=-;HEK293 MPD ctr 2-2=-;TRPC4/MOR mod=-;TRPC4 ctr inh 2=46%;TRPC6 act confirm=-
O=C(Nc1ccc(Cl)cc1)C(Cl)C(=O)c1ccccc1 (stereo not given)	-	-	-	-	-	-	.	.	.
CC1CCCCN1S(=O)(=O)c1ccc(C(=O)Nc2nnc(-c3ccco3)o2)cc1 (stereo not given)	-	-	-	-	-	-	.	-	-
O=C1C(c2ccccc2)NC(=S)N1C1CCCCC1 (stereo not given)	-	-	-	-	-	-	.	.	.
CC(NC(=O)c1cccs1)C(c1cccs1)N1CCN(c2ccccc2)CC1 (stereo not given)	-	-	-	-	-	-	.	.	.
